# Laboratory results taken from the RNAGym collection of RNA variant scans (doi:10.1126/science.aae0568).
# This sample holds only a part of the variants without activity.
# B1: tRNA (parent)
# chain: GUUCCGUUGGCGUAAUGGUAACGCGUCUCCCUCCUAAGGAGAAGACUGCGGGUUCGAGUCCCGUACGGAACG
# Variants of: B1
# Experiment: yeast fitness relative to wild type (ratio to wild type); higher = fitter; tRNA-Arg(CCU), competitive growth, 37 C, YPD
# How it was run: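 A pool of Saccharomyces cerevisiae strains, each with a tRNA-Arg(CCU) gene variant at the native genomic locus, was competed in YPD at 37°C for 24 hours across six parallel replicates. The variants had been chemically synthesised at a 3% per-site mutation rate over 69 sites, and gene amplicons before and after competition were read by 100-nucleotide paired-end sequencing. Darwinian fitness relative to wild type rested on changes in genotype frequencies. Genotypes required ≥ 100 starting reads, and estimates < 0.5 were set to 0.5.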
row,Variant,yeast fitness
1,C11U C22G A57G,0.586
2,C11U A14G C49A,≤ 0.5
3,C11U A15C G44A A65U,≤ 0.5
4,C11G U26C C31A A43U C61A,≤ 0.5
5,C11U A36G G41A C49U G63A,≤ 0.5
6,C11U A15G C29G G48A C62U C66U,0.535
7,C11U A21U G41A C61A,≤ 0.5
8,C11U A40U C46U C60G,0.589
9,C11U A14G C24G C27U G41A A42C,≤ 0.5
10,C11U A43U G63C,0.558
11,C11U A21C C22G,0.657
12,C11U A14G C31A A42G,≤ 0.5
13,C11U C22A C29G C33U G56C,≤ 0.5
14,C11U A65G A70U,0.606
15,C11U A20G C24G,0.506
16,C11U A21U G41A A57C,≤ 0.5
17,C11U A45U A57C G58A,0.61
18,C11U A65C,0.933
19,C11U A65U,0.923
20,C11U A65G,0.935
21,C11U A15G U26G C33A C55G,≤ 0.5
22,C11U A40G C46A,0.792
23,C11U A21U C66U,0.816
24,C11U A21G C24A,0.529

row,Variant,yeast fitness
1,C11U C22U C24U,0.56
2,C11U A14G A37C C49U,≤ 0.5
3,C11G U32C C60G,≤ 0.5
4,C11U A37C U47C G68C,≤ 0.5
5,C11U A20U G39A,≤ 0.5
6,C11U A57G C61A,≤ 0.5
7,C11U A57G C61U,≤ 0.5
8,C11U A20G C34G A40C G51C,≤ 0.5
9,C11U A15U G41A,≤ 0.5
10,C11G U47A C62G C66G,≤ 0.5
11,C11U A40U A69C,0.646
12,C11G U47A,0.686
13,C11G U47G,≤ 0.5
14,C11G U47C,0.687
15,C11U A14G C29U G39A,≤ 0.5
16,C11U A21U A42G C60A,≤ 0.5
17,C11U A14C A15G U26A C34A C46G,0.637
18,C11G U32A A36G C46U,0.592
19,C11U C22U C24U G41A A65C,≤ 0.5
20,C11U A21C C27G G44A A65U,≤ 0.5
21,C11U A45U A65C,0.733
22,C11U A20G C24G G63C,≤ 0.5
23,C11U A21U A45U,1.15
24,C11U A43G,0.945

row,Variant,yeast fitness
1,C11U A15C C29U A37G,0.535
2,C11U A70U,0.88
3,C11U A70C,0.898
4,C11G U32C A40U,0.662
5,C11U C24G A42G,≤ 0.5
6,C11U A21G A43C,0.649
7,C11U A21U C46A,0.685
8,C11U A21C A70G,≤ 0.5
9,C11U A45G C46G U47A C62G A65C,0.533
10,C11U C24G C33A A40C G50C,≤ 0.5
11,C11U A57G A69U,0.718
12,C11U A36U G48C,0.632
13,C11U A20U C24U C29A C49U A70G,≤ 0.5
14,C11U A36G A45C,0.807
15,C11U A42G C49A A57C,0.51
16,C11U A20U C24U C29A U32C A70G,≤ 0.5
17,C11U C24G U47A,0.565
18,C11U A21U C30G A42G,0.755
19,C11U A37U C60U,0.539
20,C11U A21C A42C G44A U54A C62U,≤ 0.5
21,C11U A40G G67C A69U,0.574
22,C11U A15U C27U C60G,0.563
23,C11U A21U G50C U64C,0.597
24,C11G U16C C22U C55U G68U,≤ 0.5

row,Variant,yeast fitness
1,C11G U16A U47C,0.655
2,C11U C24A A70U,≤ 0.5
3,C11U A40U C66G,≤ 0.5
4,C11U C22G A40C G41A U47A U53C G67C,≤ 0.5
5,C11U A20U C24U C29A A70G,≤ 0.5
6,C11U A21G C24A G52A C60A A69G,0.523
7,C11U A43G A57C,≤ 0.5
8,C11U C22U A57U A70C,≤ 0.5
9,C11U A14C G63C,≤ 0.5
10,C11U A14U A40G A42C A43G,≤ 0.5
11,C11U A14C C29G C30G A36U A40U,0.591
12,C11U A45C G51A,0.611
13,C11U A45U U53C,0.66
14,C11U A21C A37U A42G A69C A70G,≤ 0.5
15,C11U A14G C24G C27U A36G G41A A42C,≤ 0.5
16,C11G U54A,≤ 0.5
17,C11U A15C C27G A70G,≤ 0.5
18,C11U A14U G18A G41A A42C G50C A70G,0.552
19,C11U A14G G58A A69C,≤ 0.5
20,C11G U28A C31G G38A C49A A69G,0.559
21,C11G U16A U28C C29U G39A U59G U64A,≤ 0.5
22,C11U A20U C24U G38A C49A A70U,≤ 0.5
23,C11U A42C G48A,0.566
24,C11U C22U G67A,0.586

row,Variant,yeast fitness
1,C11U A14C C27G C31U C49G G58C,≤ 0.5
2,C11G U16G C55A,≤ 0.5
3,C11U A45G G58A A65G,1.11
4,C11U A20G A37G U54A U59G,≤ 0.5
5,C11G U32G A57C C62U C66U,0.556
6,C11G U19A A21G C27U G39C C60A,≤ 0.5
7,C11U A40G A65C,0.594
8,C11U A14G U35C A70U,≤ 0.5
9,C11G U26A C27A C29G C46A G50A U59G,0.73
10,C11U C24G C33A A40C A65U,0.641
11,C11U A15G G48C,0.511
12,C11G U26A C31A G44C C62A,≤ 0.5
13,C11U A14G A21C C29U A37G C55U,≤ 0.5
14,C11G U28A G39A G48A G58C,0.543
15,C11G U32C G48A C60G,≤ 0.5
16,C11U A40G A43C G56A,0.578
17,C11U A20C A69C,0.627
18,C11U C22U G58A C66U,0.532
19,C11U A20U A65C,≤ 0.5
20,C11U A21U C22U,0.673
21,C11U A40C A43U U53A,≤ 0.5
22,C11U C22G G52C G56U,≤ 0.5
23,C11G U26A U35A,≤ 0.5
24,C11U A43U C46G,0.723

row,Variant,yeast fitness
1,C11U A37G G52C A70U,≤ 0.5
2,C11G U35A G63C,0.602
3,C11U C24G C27G,≤ 0.5
4,C11U A40U C46U G63C,≤ 0.5
5,C11U C24A C31U C33U A37U G48A G67A,≤ 0.5
6,C11U A15G A65G,0.766
7,C11U A15G U26G U28C C33A C55G,≤ 0.5
8,C11U A21U C34G G56A,≤ 0.5
9,C11U A36C A65C C66U,0.558
10,C11U C22U G48C U54G C55U,≤ 0.5
11,C11U A15C C27A G39C A65C,0.531
12,C11G U16G G38C,0.577
13,C11U A20U G39A A65C,0.533
14,C11U A21C A36C A70U,≤ 0.5
15,C11U C22U C29G C34U G48C A57G,≤ 0.5
16,C11U C24G A70U,0.557
17,C11U A42U C66A,0.51
18,C11U A42G G48A,0.678
19,C11U A36G,0.822
20,C11U A15C C29U A37G A69U,≤ 0.5
21,C11U C24G G50U G63C G67A,≤ 0.5
22,C11U A37G C49U A69C,≤ 0.5
23,C11G U28C G67C,≤ 0.5
24,C11U A14G A20G C24G,≤ 0.5

row,Variant,yeast fitness
1,C11G U28A C62A,≤ 0.5
2,C11U A37C C49U,≤ 0.5
3,C11U A14U C24G C55U,≤ 0.5
4,C11U A42U G67C,0.536
5,C11U A20C,0.777
6,C11U A20G,0.957
7,C11U A21C A42G A69C,≤ 0.5
8,C11U A45U U54G,≤ 0.5
9,C11U A21U U35A A36U,≤ 0.5
10,C11G U28G A37G,≤ 0.5
11,C11U A14U C24G A42G,0.54
12,C11U A45C A70U,0.582
13,C11U A14G C27A G48A U53A C61G,≤ 0.5
14,C11U A43U A70G,0.738
15,C11U A14C C27U C31U C33A G67C,≤ 0.5
16,C11G U26C C49G,≤ 0.5
17,C11U A14C U16G C29A G68C,0.585
18,C11U A40U C55U G68A,≤ 0.5
19,C11U C24U C34G,≤ 0.5
20,C11U A21C C27G G39C C66U,≤ 0.5
21,C11G U28C A36G A43C,≤ 0.5
22,C11G U32G C33U A37U A65G,0.627
23,C11U A15G C27G C46U,0.548
